Experiments:
Staphylococcus aureus [1] = experiment: Antibacterial activity against Staphylococcus aureus SG 511 after 24 hrs by micro-broth dilution method; assay type: functional; conditions: SG 511, 24 h
In short: (§1)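 Microbroth dilution per NCCLS guidelines. Bacteria grown overnight at 37 °C in Mueller–Hinton broth. Compound solution serially diluted twofold in MHB, then wells inoculated to a final 5×10⁵ CFU/mL. Incubated 24 h at 37 °C. MIC (µg/mL) read on an automatic plate reader as the lowest dilution allowing no visible growth.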

Staphylococcus aureus [2] = experiment: Antibacterial activity against methicillin-resistant Staphylococcus aureus 994/93 after 24 hrs by micro-broth dilution method; assay type: functional
In short: (§2)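 Broth microdilution per NCCLS in Mueller–Hinton broth. Overnight cultures grown at 37 °C. Compound serially diluted twofold, then wells inoculated to a final 5×10⁵ CFU/mL. Plates held at 37 °C for 24 h. MIC (µg/mL) read on an automatic plate reader as the lowest dilution with no visible growth.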

Staphylococcus aureus [3] = experiment: Antibacterial activity against methicillin-resistant Staphylococcus aureus 134/94 after 24 hrs by microbroth dilution method; assay type: functional; in short: as §2
Micrococcus luteus = experiment: Antibacterial activity against Micrococcus luteus ATCC 10240 after 24 hrs by microbroth dilution method; assay type: functional; conditions: ATCC 10240, 24 h; in short: as §1
Enterococcus faecalis = experiment: Antibacterial activity against Enterococcus faecalis 1528 after 24 hrs by micro-broth dilution method; assay type: functional; in short: as §1
[4] = system: Mycolicibacterium smegmatis; experiment: Antimicrobial activity against Mycobacterium smegmatis SG 987 after 24 hrs by micro-broth dilution method; assay type: functional; in short: as §1
Mycolicibacterium aurum = experiment: Antimicrobial activity against Mycobacterium aurum SB 66 after 24 hrs by micro-broth dilution method; assay type: functional; in short: as §1
Mycolicibacterium vaccae = experiment: Antimicrobial activity against Mycobacterium vaccae 10670 after 24 hrs by micro-broth dilution method; assay type: functional; in short: as §1
[5] = system: Mycolicibacterium fortuitum; experiment: Antimicrobial activity against Mycobacterium fortuitum Borstel after 24 hrs by microbroth dilution method; assay type: functional; in short: as §1
[6] = system: Mycobacterium tuberculosis; experiment: Antimicrobial activity against Mycobacterium tuberculosis My 331/88 after 14 days; assay type: functional; conditions: 336 h
[7] = system: Mycobacterium tuberculosis; experiment: Antimicrobial activity against Mycobacterium tuberculosis My 331/88 after 21 days; assay type: functional; conditions: 504 h
Mycobacterium avium [8] = experiment: Antimicrobial activity against Mycobacterium avium My 330/88 after 14 days; assay type: functional; conditions: 336 h
Mycobacterium avium [9] = experiment: Antimicrobial activity against Mycobacterium avium My 330/88 after 21 days; assay type: functional; conditions: 504 h
Mycobacterium kansasii [10] = experiment: Antimicrobial activity against Mycobacterium kansasii My 235/80 after 7 days; assay type: functional; conditions: 168 h
In short: (§3)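 Run in Šula semisynthetic liquid medium containing bovine serum. Compounds added as DMSO solutions at final concentrations of […]. Each strain was also inoculated onto Löwenstein–Jensen medium to control inoculum sterility and growth.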

Mycobacterium kansasii [11] = experiment: Antimicrobial activity against Mycobacterium kansasii My 235/80 after 14 days; assay type: functional; conditions: 336 h; in short: as §3
Mycobacterium kansasii [12] = experiment: Antimicrobial activity against Mycobacterium kansasii My 235/80 after 21 days; assay type: functional; conditions: 504 h; in short: as §3
Mycobacterium kansasii [13] = experiment: Antimicrobial activity against Mycobacterium kansasii My 6509/96 after 7 days; assay type: functional; conditions: 168 h; in short: as §3
Mycobacterium kansasii [14] = experiment: Antimicrobial activity against Mycobacterium kansasii My 6509/96 after 14 days; assay type: functional; conditions: 336 h; in short: as §3
Mycobacterium kansasii [15] = experiment: Antimicrobial activity against Mycobacterium kansasii My 6509/96 after 21 days; assay type: functional; conditions: 504 h; in short: as §3
Candida albicans [16] = experiment: Antifungal activity against Candida albicans ATCC 44859 after 24 hrs; assay type: functional; conditions: ATCC 44859, 24 h
In short: (§4)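 Modified NCCLS M27-A broth microdilution with clinical isolates subcultured on Sabouraud dextrose agar. Suspensions diluted 1:50 in RPMI 1640 to give a final inoculum of 0.5–2.5×10³ CFU/mL for yeasts or 0.5–5×10⁴ CFU/mL for molds. The RPMI had L-glutamine, no bicarbonate, and 0.165 M MOPS to pH 7.0. Twofold dilutions from 250 to 0.49. Plates held at 35 °C, humid, without agitation. MIC is the lowest concentration giving ≥80% inhibition versus drug-free control, read at 24 and 48 h.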

Candida albicans [17] = experiment: Antifungal activity against Candida albicans ATCC 44859 after 48 hrs; assay type: functional; conditions: ATCC 44859, 48 h; in short: as §4
Candida tropicalis [18] = experiment: Antifungal activity against Candida tropicalis 156 after 24 hrs; assay type: functional; in short: as §4
Candida tropicalis [19] = experiment: Antifungal activity against Candida tropicalis 156 after 48 hrs; assay type: functional; in short: as §4
Pichia kudriavzevii [20] = experiment: Antifungal activity against Candida krusei E28 after 24 hrs; assay type: functional; in short: as §4
Pichia kudriavzevii [21] = experiment: Antifungal activity against Candida krusei E28 after 48 hrs; assay type: functional; in short: as §4
Nakaseomyces glabratus [22] = experiment: Antifungal activity against Candida glabrata 20/I after 24 hrs; assay type: functional; in short: as §4
Nakaseomyces glabratus [23] = experiment: Antifungal activity against Candida glabrata 20/I after 48 hrs; assay type: functional; in short: as §4
Trichosporon beigelii [24] = experiment: Antifungal activity against Trichosporon beigelii 1188 after 24 hrs; assay type: functional; in short: as §4
Trichosporon beigelii [25] = experiment: Antifungal activity against Trichosporon beigelii 1188 after 48 hrs; assay type: functional; in short: as §4
Aspergillus fumigatus [26] = experiment: Antifungal activity against Aspergillus fumigatus 231 after 24 hrs; assay type: functional; in short: as §4
Aspergillus fumigatus [27] = experiment: Antifungal activity against Aspergillus fumigatus 231 after 48 hrs; assay type: functional; in short: as §4
Lichtheimia corymbifera [28] = experiment: Antifungal activity against Absidia corymbifera 272 after 24 hrs; assay type: functional; in short: as §4
Lichtheimia corymbifera [29] = experiment: Antifungal activity against Absidia corymbifera 272 after 48 hrs; assay type: functional; in short: as §4
Trichophyton benhamiae [30] = experiment: Antifungal activity against Trichophyton mentagrophytes 445 after 72 hrs; assay type: functional, Arthroderma benhamiae
In short: (§5)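 Same modified M27-A microdilution with the mold inoculum of 0.5–5×10⁴ CFU/mL. Medium was RPMI 1640 with L-glutamine, no bicarbonate, and 0.165 M MOPS at pH 7.0. Twofold dilutions from 250 to 0.49. Incubated at 35 °C in a humid atmosphere.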

Trichophyton benhamiae [31] = experiment: Antifungal activity against Trichophyton mentagrophytes 445 after 120 hrs; assay type: functional, Arthroderma benhamiae; in short: as §5
L929 = experiment: Antiproliferative activity against mouse L929 cells after 72 hrs; assay type: functional; conditions: L929, 72 h
In short: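 About 10,000 adherent cells per well in RPMI 1640 with 10% heat-inactivated FBS and penicillin/streptomycin, without HEPES. Exposed to 10 concentrations for 72 h at 37 °C in humidified 5% CO₂. Monolayers fixed with glutaraldehyde, stained 15 min with 0.05% methylene blue, and eluted with 0.33 N HCl; OD read at 630 nm. GI50 derived from dose–response curves relative to control.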

K562 = experiment: Antiproliferative activity against human K562 cells after 72 hrs; assay type: functional; conditions: K562, 72 h
In short: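 About 10,000 suspension cells per well in RPMI 1640 with 10% heat-inactivated FBS and penicillin/streptomycin, without HEPES. Exposed to 10 concentrations for 72 h at 37 °C in humidified 5% CO₂. Wells diluted 1:50 in CASYTON and counted electronically, each result the mean of three successive counts. GI50 is where the concentration–response curve crosses 50% of control cell count.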

HeLa = experiment: Cytotoxicity against human HeLa cells after 72 hrs; assay type: functional; conditions: for CC50: Homo sapiens, HeLa, 72 h
In short: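 About 10,000 cells per well in RPMI 1640 were preincubated 48 h without compound. The 10 test concentrations were then applied onto the monolayers and incubated 72 h at 37 °C in humidified 5% CO₂. Monolayers fixed with glutaraldehyde, stained with 0.05% methylene blue, and eluted with 0.33 N HCl; optical density measured at 630 nm.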

| SMILES | MIC (Staphylococcus aureus [1]) [µg/mL] | MIC (Staphylococcus aureus [2]) [µg/mL] | MIC (Staphylococcus aureus [3]) [µg/mL] | MIC (Micrococcus luteus) [µg/mL] | MIC (Enterococcus faecalis) [µg/mL] | MIC [4] [µg/mL] | MIC (Mycolicibacterium aurum) [µg/mL] | MIC (Mycolicibacterium vaccae) [µg/mL] | MIC [5] [µg/mL] | MIC [6] [µM] | MIC [7] [µM] | MIC (Mycobacterium avium [8]) [µM] | MIC (Mycobacterium avium [9]) [µM] | MIC (Mycobacterium kansasii [10]) [µM] | MIC (Mycobacterium kansasii [11]) [µM] | MIC (Mycobacterium kansasii [12]) [µM] | MIC (Mycobacterium kansasii [13]) [µM] | MIC (Mycobacterium kansasii [14]) [µM] | MIC (Mycobacterium kansasii [15]) [µM] | MIC (Candida albicans [16]) [µM] | further results |
| --- | --- | --- | --- | --- | --- | --- | --- | --- | --- | --- | --- | --- | --- | --- | --- | --- | --- | --- | --- | --- | --- |
| C[C@]12CC[C@@H]3c4ccc(OCCCCCCC[n+]5ccc(SCc6ccccc6)cc5)cc4CC[C@H]3[C@@H]1CCC2=O.[Br-] | 3.12 | 3.12 | 3.12 | 0.4 | 6.25 | 1.56 | 3.12 | 1.56 | 6.25 | 4 | 8 | 2 | 2 | 8 | 8 | 8 | 8 | 8 | 16 | 3.9 | MIC (Candida albicans [17]): 3.9 µM; MIC (Candida tropicalis [18]): 15.6 µM; MIC (Candida tropicalis [19]): 15.6 µM; MIC (Pichia kudriavzevii [20]): 7.8 µM; MIC (Pichia kudriavzevii [21]): 7.8 µM; MIC (Nakaseomyces glabratus [22]): 15.6 µM; MIC (Nakaseomyces glabratus [23]): 15.6 µM; MIC (Trichosporon beigelii [24]): 3.9 µM; MIC (Trichosporon beigelii [25]): 7.8 µM; MIC (Aspergillus fumigatus [26]): 15.6 µM; MIC (Aspergillus fumigatus [27]): 31 µM; MIC (Lichtheimia corymbifera [28]): 31 µM; MIC (Lichtheimia corymbifera [29]): 31 µM; MIC (Trichophyton benhamiae [30]): 7.8 µM; MIC (Trichophyton benhamiae [31]): 7.8 µM; GI50 (L929): 4 µg/mL; GI50 (K562): 2.3 µg/mL; CC10 (HeLa): 1.2 µg/mL; CC50 (HeLa): 3.1 µg/mL |
| C[C@]12CC[C@@H]3c4ccc(OCCCCCCC[n+]5ccccc5)cc4CC[C@H]3[C@@H]1CCC2=O.[Br-] | 3.12 | 6.25 | 25 | 0.8 | 12.5 | 3.12 | 6.25 | 3.12 | 6.25 | 16 | 32 | 32 | 32 | 16 | 32 | 32 | 16 | 32 | 32 | 3.9 | MIC (Candida albicans [17]): 3.9 µM; MIC (Candida tropicalis [18]): 15.6 µM; MIC (Candida tropicalis [19]): 15.6 µM; MIC (Pichia kudriavzevii [20]): 15.6 µM; MIC (Pichia kudriavzevii [21]): 31.3 µM; MIC (Nakaseomyces glabratus [22]): 7.8 µM; MIC (Nakaseomyces glabratus [23]): 15.6 µM; MIC (Trichosporon beigelii [24]): 3.9 µM; MIC (Trichosporon beigelii [25]): 7.8 µM; MIC (Aspergillus fumigatus [26]): 3.9 µM; MIC (Aspergillus fumigatus [27]): 62.5 µM; MIC (Lichtheimia corymbifera [28]): > 250 µM; MIC (Lichtheimia corymbifera [29]): > 250 µM; MIC (Trichophyton benhamiae [30]): 31.3 µM; MIC (Trichophyton benhamiae [31]): 62.5 µM; GI50 (L929): 16.7 µg/mL; GI50 (K562): 5.3 µg/mL; CC10 (HeLa): 5.1 µg/mL; CC50 (HeLa): 17.5 µg/mL |

— ChEMBL document CHEMBL1143019, “Hybrid molecules of estrone: new compounds with potential antibacterial, antifungal, and antiproliferative activities” (2007)
